Assay: Displacement of [125I]TZDM from amyloid beta 1 to 42 aggregates
How it was run: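 Competitive binding against aggregated Aβ1–42 with [125I]TZDM as radioligand. Non-specific binding defined with 2 µM thioflavin T. Incubated 3 h at room temperature. Bound and free radioactivity separated by vacuum filtration through GF/B filters, followed by two washes with 10% EtOH at room temperature. IC50 converted to Ki by the Cheng–Prusoff equation.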

Nc1ccc(N2Cc3cc(OCCF)ccc3C2=O)cc1
Ki: 0.61 nM

Nc1ccc(N2C(=O)c3ccc(OCCF)cc3C2=O)cc1
Ki: 0.59 nM

CN(C)c1ccc(N2C(=O)c3ccc(OCCF)cc3C2=O)cc1
Ki: 0.69 nM

Nc1ccc(N2C(=O)c3ccc(OCCCF)cc3C2=O)cc1
Ki: 0.74 nM

CNc1ccc(N2C(=O)c3ccc(OCCCF)cc3C2=O)cc1
Ki: 0.78 nM

CNc1ccc(N2Cc3cc(OCCF)ccc3C2=O)cc1
Ki: 0.91 nM

CN(C)c1ccc(N2Cc3cc(OCCF)ccc3C2=O)cc1
Ki: 0.3 nM

Nc1ccc(N2Cc3cc(OCCCF)ccc3C2=O)cc1
Ki: 0.4 nM

CNc1ccc(N2Cc3cc(OCCCF)ccc3C2=O)cc1
Ki: 0.51 nM

CN(C)c1ccc(N2Cc3cc(OCCCF)ccc3C2=O)cc1
Ki: 0.71 nM

CN(C)c1ccc(N2C(=O)c3ccc(OCCCF)cc3C2=O)cc1
Ki: 0.85 nM

CNc1ccc(N2C(=O)c3ccc(OCCF)cc3C2=O)cc1
Ki: 0.6 nM

CNc1ccc(-c2nc3ccc(O)cc3s2)cc1 [PITTSBURGH COMPOUND B UNLABELLED]
Ki: 0.77 nM

Source: ChEMBL document CHEMBL1142511, “[(18)F]-labeled isoindol-1-one and isoindol-1,3-dione derivatives as potential PET imaging agents for detection of beta-amyloid fibrils” (Bioorg Med Chem Lett, 2008)
